This note sets out measurements from ChEMBL document CHEMBL4145612, “Phenolic Constituents Isolated from the Twigs of Cinnamomum cassia and Their Potential Neuroprotective Effects” (J Nat Prod, 2018).

In this assay the test system is SH-SY5Y. The assay is described as follows: Neuroprotective activity against tunicamycin-induced cell death in human SH-SY5Y cells pretreated for 6 hrs followed by tunicamycin addition measured after 48 hrs by MTT assay. The format is functional, cell-based. In short, it runs like this:
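SH-SY5Y cells grown in DMEM/High Glucose:F12 (1:1) with 10% FBS at 37 °C, 5% CO2, seeded 4 × 10^3/well and left 12 h. Compounds given at 25, 50 and 100 μM for 6 h, then tunicamycin added for 48 h. Medium replaced; MTT 0.5 mg/mL final, 4 h at 37 °C; absorbance 570 nm. Salubrinal 40 μM as positive control; three independent experiments, means ± SEM; EC50 derived.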
Background: Tetrazolium dyes change colour on reduction, which living cells bring about.
Usually EC50 stands for the concentration at which the effect is half-maximal. Turning to `O=C1OC[C@@H](c2ccc(O)c(O)c2)[C@@H]1c1ccc(O)cc1`, the Activity entry is “Dose-dependent effect” and the EC50 fell in the range of 21 to 75 µM.

Turning to `COc1ccc([C@@H]2C(=O)OC[C@H]2c2ccc3c(c2)OCO3)cc1`, the Activity entry is “Dose-dependent effect” and the EC50 fell in the range of 21 to 75 µM.

For the compound `C=CCc1cc(O)c(-c2c(OC)cc([C@H]3OO[C@H]3CO)cc2OC)c(OC)c1`, the Activity entry was “Dose-dependent effect” and the concentration giving a half-maximal response (EC50) lay in the range of 21 to 75 µM.

`OC[C@H]1O[C@@H](OC/C=C/c2ccccc2)[C@H](O)[C@@H](O)[C@@H]1O`: the Activity entry is “Dose-dependent effect” and the concentration giving a half-maximal response (EC50) was 21 to 75 µM.

For the compound `COc1cc([C@H](OC)[C@@H]2CO[C@@H](c3cc(OC)c(O)c(OC)c3)[C@@H]2COC(C)=O)cc(OC)c1O`, the Activity entry is “Dose-dependent effect” and the EC50 fell in the range of 21 to 75 µM.

With `C=CCc1cc(O)c(-c2c(OC)cc([C@@H]3OO[C@@H]3CO)cc2OC)c(OC)c1`, the Activity entry was “Dose-dependent effect” and the 50% effective concentration (EC50) lay in the range of 21 to 75 µM.

With `O=C(CCc1ccccc1)OC/C=C/c1ccccc1`, the Activity result is “Dose-dependent effect” and the EC50 was in the range of 21 to 75 µM.

In the case of `COc1ccc([C@@H]2C(=O)OC[C@H]2c2ccc(O)c(OC)c2)cc1`, the Activity result is “Dose-dependent effect” and the EC50 fell in the range of 21 to 75 µM.
